16 molecules from ChEMBL document CHEMBL3421621, “SAR Studies of Diphenyl Cationic Trypanocides: Superior Activity of Phosphonium over Ammonium Salts” (ACS Med Chem Lett, 2015) can be followed below.

Bounds are passed on as bounds.

The test system of data set [1] is Trypanosoma brucei brucei. As to the kind of experiment: Antitrypanosomal activity against AT1 knock out Trypanosoma brucei brucei assessed as cell viability after 48 hrs by alamar blue assay. In kind it is functional, organism-based. The method, boiled down: (§1)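 Alamar blue viability assay run in parallel on T. b. brucei s427 wild type trypomastigotes, the TbAT1-KO strain (no functional P2 transporter) and the B48 strain (derived from TbAT1-KO, nonfunctional HAPT). EC50 values are the mean of three experiments ± SEM. Resistance factor is the EC50 against each resistant strain relative to wild type.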

The test system of data set [2] is Trypanosoma brucei brucei. As to the kind of experiment: Antitrypanosomal activity against wild type Trypanosoma brucei brucei s427 trypomastigotes assessed as cell viability after 48 hrs by alamar blue assay. In kind it is functional, organism-based. As to conditions: s427, 48 h. The method, boiled down:
as §1
For orientation: The colour change of resazurin is a common sign of viable cells or microbes.

The test system of data set [3] is Trypanosoma brucei brucei. Put plainly: Antitrypanosomal activity against Trypanosoma brucei brucei B48 with nonfunctional high affinity pentamidine transporter assessed as cell viability after 48 hrs by alamar blue assay. In kind it is functional, organism-based. The conditions noted are these: B48, 48 h. Summed up: as §1
The test system of data set [4] is Trypanosoma brucei brucei. Put plainly: Resistance factor, ratio of EC50 for Trypanosoma brucei brucei B48 to EC50 for wild type Trypanosoma brucei brucei s427 trypomastigotes. In kind it is functional. The method, boiled down: (§2)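 AlamarBlue-based viability assay run in parallel on wild-type T. b. brucei s427 trypomastigotes and two resistant strains. TbAT1-KO lacks a functional P2 transporter and is diminazene-resistant. B48 is derived from TbAT1-KO and also lacks a functional high-affinity pentamidine transporter (HAPT). EC50 values are means of three experiments ± SEM. Each resistant-strain EC50 is divided by the wild-type EC50.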

In data set [5] the test system is Trypanosoma brucei brucei. Put plainly: Resistance factor, ratio of EC50 for AT1 knock out Trypanosoma brucei brucei to EC50 for wild type Trypanosoma brucei brucei s427 trypomastigotes. In kind it is functional. Summed up: as §2
The nature of data set [6]: Cytotoxicity against HEK293 cells after 16 hrs by alamar blue assay. In kind it is cell-based. As to conditions: human.
A short description of data set [7]: Selectivity index, ratio of CC50 for HEK293 cells to EC50 for wild type Trypanosoma brucei brucei s427 trypomastigotes. In kind it is toxicity, cell-based. The conditions noted are these: human; read-out: Ratio CC50/EC50. The method, boiled down:
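Selectivity index = CC50 for HEK cells divided by EC50 against T. b. brucei s427 wild type.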

The term EC50 denotes the midpoint of the concentration-response curve. Take `CC[N+](CC)(CC)Cc1ccc(Oc2ccc(C[N+](CC)(CC)CC)cc2)cc1`: the EC50 in data set [1], in data set [2] and in data set [3] was over 100 µM each time.

As usually defined, the CC50 is the concentration that lowers cell viability or growth by half. As to `CCCC[N+](CCCC)(CCCC)Cc1ccc(Oc2ccc(C[N+](CCCC)(CCCC)CCCC)cc2)cc1.[Br-].[Br-]`, the figures for the EC50 in data set [1], in data set [2] and in data set [3] were 3.98 µM, 2.8 µM and 3 µM, respectively. The “Ratio EC50” value in data set [4] is 1.1; in data set [5] it was 1.4. The same molecule displayed a CC50 at 16 h in data set [6] of over 300 µM. Moreover, in data set [7], the selectivity ratio is over 100.

With `CCCCCC[N+](CCCCCC)(CCCCCC)Cc1ccc(Oc2ccc(C[N+](CCCCCC)(CCCCCC)CCCCCC)cc2)cc1.[Br-].[Br-]`, the EC50 in data set [1] worked out at 0.08 µM; in data set [2], 0.102 µM; in data set [3] it was 0.065 µM. Moreover, the “Ratio EC50” value in data set [4] came out at 0.6; in data set [5], 0.8. The same molecule registered a CC50 at 16 h in data set [6] of 21.8 µM. In addition, in data set [7], the selectivity ratio was 213.

In the case of `[Br-].[Br-].c1cc[n+](Cc2ccc(Oc3ccc(C[n+]4ccccc4)cc3)cc2)cc1`, the results for the EC50 in data set [1], in data set [2] and in data set [3] were over 100 µM, 85 µM and 72 µM, respectively. Moreover, the “Ratio EC50” value in data set [4] is on record as 0.8.

With `[Br-].[Br-].c1ccc2c(c1)ccc[n+]2Cc1ccc(Oc2ccc(C[n+]3cccc4ccccc43)cc2)cc1`, the EC50 in data set [1] amounted to 10.2 µM; in data set [2] it was 11 µM; in data set [3] it was 9.7 µM. Moreover, the “Ratio EC50” value in data set [4] and in data set [5] was 0.9 throughout. In data set [6], this molecule returned a CC50 at 16 h of over 300 µM. In data set [7], the selectivity ratio is over 27.

With `CC[N+](CC)(CC)Cc1ccc(C(=O)c2ccc(C[N+](CC)(CC)CC)cc2)cc1`, the EC50 in data set [1], in data set [2] and in data set [3] was over 100 µM throughout.

In the case of `CCCC[N+](CCCC)(CCCC)Cc1ccc(C(=O)c2ccc(C[N+](CCCC)(CCCC)CCCC)cc2)cc1.[Br-].[Br-]`, the figures for the EC50 in data set [1], in data set [2] and in data set [3] were 16.7 µM, 11.5 µM and 14.1 µM, respectively. The “Ratio EC50” value in data set [4] was 1.2; in data set [5], 1.4. The molecule further gave a CC50 at 16 h in data set [6] of over 300 µM. The selectivity ratio in data set [7] is over 26.

For the molecule `O=C(c1ccc(C[n+]2ccccc2)cc1)c1ccc(C[n+]2ccccc2)cc1`, the EC50 in data set [1], in data set [2] and in data set [3] was over 100 µM in each case.

With `O=C(c1ccc(C[n+]2cccc3ccccc32)cc1)c1ccc(C[n+]2cccc3ccccc32)cc1.[Br-].[Br-]`, the EC50 in data set [1] stood at 35.2 µM; in data set [2], 45.4 µM; in data set [3] it was 30.9 µM. Besides, the results for the “Ratio EC50” value in data set [4] and in data set [5] were 0.7 and 0.8, respectively. The molecule also showed a CC50 at 16 h in data set [6] of over 300 µM. Moreover, the selectivity ratio in data set [7] is over 6.

In the case of `CCCC[N+](CCCC)(CCCC)Cc1ccc(C(=O)c2ccccc2)cc1.[Br-]`, the EC50 in data set [1] was determined as 4.1 µM; in data set [2] it was 4.6 µM; in data set [3] it was 4.5 µM. The “Ratio EC50” value was 1 in data set [4] and 0.9 in data set [5]. This molecule also displayed a CC50 at 16 h in data set [6] of over 300 µM. Besides, in data set [7], the selectivity ratio is over 65.

In the case of `CCCCCC[N+](CCCCCC)(CCCCCC)Cc1ccc(C(=O)c2ccccc2)cc1.[Br-]`, the EC50 in data set [1] turned out to be 0.018 µM; in data set [2], 0.023 µM; in data set [3] it was 0.014 µM. The “Ratio EC50” value in data set [4] worked out at 0.6; in data set [5], 0.8. The same molecule gave a CC50 at 16 h in data set [6] of 15.4 µM. Moreover, the selectivity ratio in data set [7] was 668.

`O=C(c1ccccc1)c1ccc(C[n+]2ccccc2)cc1`: the EC50 in data set [1], in data set [2] and in data set [3] was over 100 µM each time.

As to `O=C(c1ccccc1)c1ccc(C[n+]2cccc3ccccc32)cc1`, the EC50 in data set [1] is 68.5 µM; in data set [2], over 100 µM; in data set [3] it was 81.5 µM.

As to `Cl.O=C(c1ccccc1)c1ccc(CN(Cc2ccccc2)Cc2ccccc2)cc1`, the results for the EC50 in data set [1], in data set [2] and in data set [3] were 10 µM, 11 µM and 8.3 µM, respectively. Moreover, the “Ratio EC50” value in data set [4] came to 0.7; in data set [5] it was 0.9. In data set [6], the CC50 at 16 h is over 300 µM. The selectivity ratio in data set [7] was over 27.

Regarding `N=C(N)c1ccc(/N=N/Nc2ccc(C(=N)N)cc2)cc1` [DIMINAZENE], the values for the EC50 in data set [1] and in data set [2] were 0.738 µM and 0.323 µM, respectively. The “Ratio EC50” value in data set [4] turned out to be 3.1; in data set [5], 2.3.

As to `N=C(N)c1ccc(OCCCCCOc2ccc(C(=N)N)cc2)cc1` [PENTAMIDINE], the results for the EC50 in data set [1], in data set [2] and in data set [3] were 0.006 µM, 0.01 µM and 0.329 µM, respectively. In addition, the “Ratio EC50” value in data set [4] came out at 32.9; in data set [5], 0.6.
